Data as given in ChEMBL document CHEMBL1177641, “Synthesis and anti-hepatitis C virus (HCV) activity of 3'-C-substituted-methyl pyrimidine and purine nucleosides” (Bioorg Med Chem, 2010).

Key:
[1] = Cytotoxicity against human Huh7 cells after 3 days by WST-1 assay; assay type: cell-based, Huh-7
Procedure, shortened: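 Huh-5-2 cells seeded 5 × 10³/well in complete DMEM with G418. Serial compound dilutions in complete DMEM without G418 added 24 h after seeding. Cells proliferated three days at 37 °C, then cell number determined by WST-1 assay.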

Hepatitis C virus = assay: Antiviral activity against HCV genotype1 infected in human Huh7 cells assessed as reduction of viral replication by steady-Glo luciferase assay; assay type: functional, organism-based, Hepacivirus hominis; details: genotype 1, Huh-7
Procedure, shortened: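 Huh-5-2 cells (Huh-7 with subgenomic genotype 1 replicon, luc-ubi-neo) seeded 5 × 10³/well in complete DMEM with 500 µg/mL G418; after 24 h at 37 °C, 5% CO₂, medium refreshed with G418 and compounds added from DMSO stock. Four days at 37 °C, then luciferase read by Steady-Glo. EC50 is the concentration halving replication; three repeats, mean ± SD.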

[2] = Selectivity index, ratio of CC50 for human Huh7 cells to EC50 for HCV genotype1; set-up: species or system Huh-7

| Compound | CC50 at 72 h [1] [µM] | EC50 (Hepatitis C virus) [µM] | Ratio CC50/EC50 [2] |
| --- | --- | --- | --- |
| CNc1ncnc2c1ncn2[C@@H]1O[C@H](CO)[C@](O)(CO)[C@H]1O | 58.8 | 37.8 | 1.6 |
| Nc1ncnc2c1ncn2[C@@H]1O[C@H](CO)[C@](O)(CO)[C@H]1O | 37.3 | 18.6 | 2 |
| Nc1ncnc2c1ncn2[C@@H]1O[C@H](CO)[C@](O)(CF)[C@H]1O | 18.9 | 15.3 | 1.2 |
| CNc1ncnc2c1ncn2[C@@H]1O[C@H](CO)[C@](O)(CF)[C@H]1O | > 100 | – | – |
| Nc1ccn([C@@H]2O[C@H](CO)[C@](O)(CF)[C@H]2O)c(=O)n1 | > 100 | – | – |
| [N-]=[N+]=NC[C@@]1(O)[C@@H](CO)O[C@@H](n2cnc3c(N)ncnc32)[C@@H]1O | 12.3 | 11.8 | 1 |
| CNc1ncnc2c1ncn2[C@@H]1O[C@H](CO)[C@](O)(CN=[N+]=[N-])[C@H]1O | > 100 | > 100 | – |
| [N-]=[N+]=NC[C@@]1(O)[C@@H](CO)O[C@@H](n2cnc3c(O)ncnc32)[C@@H]1O | > 100 | > 100 | – |
| [N-]=[N+]=NC[C@@]1(O)[C@@H](CO)O[C@@H](n2ccc(N)nc2=O)[C@@H]1O | > 100 | > 100 | – |
| C[C@@]1(O)[C@H](O)[C@@H](CO)O[C@H]1n1cnc2c(N)ncnc21 | – | 0.3 | – |
